≈ marks a conversion by molar mass, not a printed value.
Legend:
[1] = system: Mycobacterium tuberculosis; assay: Antitubercular activity against Mycobacterium tuberculosis H37Rv incubated for 7 days by microplate alamar blue assay; assay type: functional; conditions: 168 h, time 7 day
Method in brief: (§1)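 MIC determined by microplate alamar blue assay (MABA) following a published protocol.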

[2] = system: Vero; assay: Cytotoxicity against African green monkey Vero cells assessed as reduction in cell viability measured after 48 hrs by MTT assay; assay type: cell-based; conditions: Chlorocebus sabaeus
Method in brief: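 Cytotoxicity on Vero or HepG2 cells by MTT assay, run as previously reported.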

[3] = Inhibition of mitochondrial protein synthesis in rat H9c2 cells measured after 5 days by ELISA; assay type: cell-based; conditions: H9c2, 120 h
Method in brief: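 H9C2 cells in DMEM with 10% FBS, seeded 1500/well. After 18 h, compound added at final 0.03–200 μM (3-fold series), then 5 days at 37 °C, 5% CO2; 0.5% DMSO negative control. MPS inhibition read by MitoBiogenesis In-Cell ELISA; IC50 calculated.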

[4] = Stability in CD-1 mouse liver microsome assessed as parent compound remaining at 1 uM measured after 30 mins in presence of NADPH by LC-MS/MS analysis; assay type: ADME; conditions: liver microsomes, read-out: Stabilty
Method in brief: (§2)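 Liver microsomes (male CD-1 mouse or pooled human), 1 mg/mL protein, compound 1 µM, 37°C with shaking. Started with 1 mM NADPH or run without cofactor. Quenched with ice-cold ACN/MeOH containing internal standard. Parent quantified by LC-MS/MS; 30 min concentration normalised to time zero.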

[5] = Stability in CD-1 mouse liver microsome at 1 uM measured after 30 mins in absence of NADPH by LC-MS/MS analysis; assay type: ADME; conditions: microsomes, 0.5 h; method in brief: as §2
[6] = system: Mycobacterium tuberculosis; assay: Antitubercular activity against Mycobacterium tuberculosis isolate 12525 incubated for 7 days by microplate alamar blue assay; assay type: functional; conditions: isolate 12525, 168 h, time 7 day; method in brief: as §1
[7] = Terminal half life in Balb/c mouse at 25 mg/kg, po by LC-MS/MS analysis; assay type: ADME, organism-based; conditions: in vivo, read-out: beta t1/2 (converted)
Method in brief: (§3)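 Female BALB/c mice, 20-25 g, five per route. Dosed 25 mg/kg p.o. in 0.5% carboxymethyl cellulose or 2.5 mg/kg i.v. in 10% DMSO/saline. Blood sampled 5 min-72 h (p.o.) or 2 min-48 h (i.v.), quantified by LC/MS/MS with ESI+. Parameters by non-compartmental analysis; F = (AUCpo×dose_iv)/(AUCiv×dose_po)×100%.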

[8] = AUC (0 to infinity) in Balb/c mouse at 25 mg/kg, po by LC-MS/MS analysis; assay type: ADME, organism-based; set-up: route oral, time infinity, dose 25 mg/kg; conditions: in vivo
Method in brief: (§4)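 Female BALB/c mice (20–25 g), five per route. Oral dose 25 mg/kg in 0.5% carboxymethyl cellulose; i.v. dose 2.5 mg/kg in 10% DMSO/physiological saline. Blood sampled 5 min–72 h after p.o. and 2 min–48 h after i.v. Analyte quantified by LC/MS/MS (ESI positive, C18, isocratic methanol/water). Parameters from non-compartmental analysis.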

[9] = Tmax in Balb/c mouse at 25 mg/kg, po by LC-MS/MS analysis; assay type: ADME, organism-based; conditions: in vivo; method in brief: as §3
[10] = AUC (0 to t) in Balb/c mouse at 25 mg/kg, po by LC-MS/MS analysis; assay type: ADME, organism-based; set-up: dose 25 mg/kg; conditions: in vivo; method in brief: as §4
[11] = MRT (0 to t) in Balb/c mouse at 25 mg/kg, po by LC-MS/MS analysis; assay type: ADME, organism-based; conditions: in vivo; method in brief: as §4
[12] = MRT (0 to infinity) in Balb/c mouse at 25 mg/kg, po by LC-MS/MS analysis; assay type: ADME, organism-based; conditions: in vivo; method in brief: as §4
[13] = Cmax in Balb/c mouse at 25 mg/kg, po by LC-MS/MS analysis; assay type: ADME, organism-based; set-up: route oral, dose 25 mg/kg; conditions: in vivo; method in brief: as §4
[14] = Mycobacterium tuberculosis, H37Rv, read-out: MIC

Structure (SMILES)	MIC [1, 14] [µg/mL]	IC50 [2] [µg/mL]	IC50 [3] [µM]	also measured
CC(=O)OC[C@@H]1OC(=O)N2c3cc(F)c(N4CCSCC4)cc3OC[C@@H]12	> 1			
NC[C@@H]1OC(=O)N2c3cc(F)c(N4CCSCC4)cc3OC[C@H]12 (racemic)	> 32			
O=C(NC[C@@H]1OC(=O)N2c3cc(F)c(N4C5CCC4CSC5)cc3OC[C@@H]12)c1ccncc1	2.83 (≈ 6.01 µM)	> 64		
O=C(NC[C@@H]1OC(=O)N2c3cc(F)c(N4CC5(COC5)C4)cc3OC[C@@H]12)C1CC1	3.09 (≈ 7.66 µM)			
CC(=O)NC[C@@H]1OC(=O)N2c3cc(F)c(N4CCSCC4)cc3OC[C@H]12 (racemic)	> 32			
CC(=O)NC[C@@H]1OC(=O)N2c3cc(F)c(N4CCOCC4)cc3OC[C@@H]12	0.89 (≈ 2.44 µM)	> 64	51.2	
NC[C@@H]1OC(=O)N2c3cc(F)c(N4CCSCC4)cc3OC[C@@H]12		36 (≈ 106 µM)	> 100	remaining at 0.5 h, 1 µM [4]: 15.8%; MIC [1]: 0.03 µg/mL (≈ 0.0884 µM); Stabilty [5]: Stable
CO[C@H]1/C=C/O[C@@]2(C)Oc3c(C)c(O)c4c(O)c(c(/C=N/N5CCN(C)CC5)c(O)c4c3C2=O)NC(=O)/C(C)=C\C=C\[C@H](C)[C@H](O)[C@@H](C)[C@@H](O)[C@@H](C)[C@H](OC(C)=O)[C@@H]1C [RIFAMPIN]				MIC [6]: > 10 µg/mL
CC(=O)NC[C@@H]1OC(=O)N2c3cc(F)c(N4CCS(=O)(=O)CC4)cc3OC[C@@H]12	0.93 (≈ 2.25 µM)		26	half-life [7]: 7.64 h; AUC(0-inf) [8]: 1480 ng·h/mL; Tmax [9]: 1 h; AUC(0-t) [10]: 1250 ng·h/mL; MRT last [11]: 10.3 h; MRT inf [12]: 14.3 h; Cmax [13]: 118 ng/mL
O=C(NC[C@@H]1OC(=O)N2c3cc(F)c(N4C5CCC4CSC5)cc3OC[C@@H]12)c1cnccn1	> 32	9.53 (≈ 20.2 µM)		
O=C(NC[C@@H]1OC(=O)N2c3cc(F)c(N4CCSCC4)cc3OC[C@@H]12)c1cnccn1	0.12 (≈ 0.269 µM)	40.7 (≈ 91.3 µM)	> 100	remaining at 0.5 h, 1 µM [4]: 6.85%; Stabilty [5]: Stable
O=C(NC[C@@H]1OC(=O)N2c3cc(F)c(N4C5CCC4CSC5)cc3OC[C@@H]12)C1CC1	0.98 (≈ 2.26 µM)	> 64		
O=C(NC[C@@H]1OC(=O)N2c3cc(F)c(N4CCSCC4)cc3OC[C@@H]12)c1ccncc1	0.16 (≈ 0.36 µM)		> 100	remaining at 0.5 h, 1 µM [4]: 20.8%; Stabilty [5]: Stable
CC(C)C(=O)NC[C@@H]1OC(=O)N2c3cc(F)c(N4C5CCC4CSC5)cc3OC[C@@H]12	1.48 (≈ 3.4 µM)	> 64		
CNC[C@@H]1OC(=O)N2c3cc(F)c(N4CCSCC4)cc3OC[C@@H]12	> 32	46.5 (≈ 132 µM)		
NC[C@@H]1OC(=O)N2c3cc(F)c(N4CCSCC4)cc3OC[C@@H]12 (racemic)				MIC [1]: 0.1 µg/mL (≈ 0.295 µM)
CC(=O)NC[C@@H]1OC(=O)N2c3cc(F)c(N4CC5(COC5)C4)cc3OC[C@@H]12	3.92 (≈ 10.4 µM)			
O=C(NC[C@@H]1OC(=O)N2c3cc(F)c(N4CC5(COC5)C4)cc3OC[C@@H]12)C1CCC1	4.2 (≈ 10.1 µM)			
O=C1O[C@@H](CNc2ccon2)[C@@H]2COc3cc(N4C5CCC4CSC5)c(F)cc3N12	2.52 (≈ 5.83 µM)	> 64		
O=C1O[C@@H](Cn2ccnn2)[C@@H]2COc3cc(N4CC5(COC5)C4)c(F)cc3N12	> 32	> 64		

Structure (SMILES)	MIC [1, 14] [µg/mL]	IC50 [2] [µg/mL]	IC50 [3] [µM]	also measured
CC(=O)NC[C@@H]1OC(=O)N2c3cc(F)c(N4CCC(F)(F)CC4)cc3OC[C@@H]12	0.91 (≈ 2.28 µM)		10.1	
CS(=O)(=O)NC[C@@H]1OC(=O)N2c3cc(F)c(N4CCSCC4)cc3OC[C@@H]12	3.9 (≈ 9.34 µM)			
CC(=O)NC[C@@H]1OC(=O)N2c3ccc(N4CCSCC4)cc3OC[C@@H]12	0.79 (≈ 2.17 µM)	> 64		
O=C1O[C@@H](Cn2ccnn2)[C@@H]2COc3cc(N4CCSCC4)c(F)cc3N12	0.23 (≈ 0.588 µM)		> 100	remaining at 0.5 h, 1 µM [4]: 21.7%; Stabilty [5]: Stable
O=C(NC[C@@H]1OC(=O)N2c3cc(F)c(N4CCSCC4)cc3OC[C@@H]12)C1CC1	0.03 (≈ 0.0736 µM)		> 100	remaining at 0.5 h, 1 µM [4]: 15%; Stabilty [5]: Stable
CC(=O)N(C[C@@H]1OC(=O)N2c3cc(F)c(N4CCSCC4)cc3OC[C@@H]12)C(C)=O	0.34 (≈ 0.803 µM)	> 64		
CC(C)C(=O)NC[C@@H]1OC(=O)N2c3cc(F)c(N4CCSCC4)cc3OC[C@@H]12	0.1 (≈ 0.244 µM)		> 100	remaining at 0.5 h, 1 µM [4]: 6.02%; Stabilty [5]: Stable
O=C1O[C@@H](CNc2ccon2)[C@@H]2COc3cc(N4CCSCC4)c(F)cc3N12	0.03 (≈ 0.0738 µM)		> 100	remaining at 0.5 h, 1 µM [4]: 0%; Stabilty [5]: Stable
COC(=O)NC[C@@H]1OC(=O)N2c3cc(F)c(N4C5CCC4CSC5)cc3OC[C@@H]12	1.68 (≈ 3.97 µM)	> 64		
O=C(NC[C@@H]1OC(=O)N2c3cc(F)c(N4C5CCC4CSC5)cc3OC[C@@H]12)C1CCC1	0.97 (≈ 2.17 µM)	34.7 (≈ 77.5 µM)		
CC(=O)NC[C@H]1OC(=O)N2c3cc(F)c(N4CCSCC4)cc3OC[C@H]12	> 32			
O=C1O[C@@H](CO)[C@H]2COc3cc(N4CCSCC4)c(F)cc3N12 (racemic)	> 32			
O=C1O[C@@H](CO)[C@@H]2COc3cc(N4CCSCC4)c(F)cc3N12 (racemic)	3.79 (≈ 11.1 µM)			
CC(=O)NC[C@@H]1OC(=O)N2c3cc(F)c(N4C5CCC4CSC5)cc3OC[C@@H]12	0.92 (≈ 2.26 µM)	58.5 (≈ 144 µM)		
CC(=O)N(C)C[C@@H]1OC(=O)N2c3cc(F)c(N4CCSCC4)cc3OC[C@@H]12	> 1			
O=C1O[C@@H](Cn2ccnn2)[C@@H]2COc3cc(N4C5CCC4CSC5)c(F)cc3N12	> 32	> 64		
O=C(NC[C@@H]1OC(=O)N2c3cc(F)c(N4CCSCC4)cc3OC[C@@H]12)C1CCC1	0.03 (≈ 0.0712 µM)		53.7	remaining at 0.5 h, 1 µM [4]: 4%; Stabilty [5]: Stable
COC(=O)NC[C@@H]1OC(=O)N2c3cc(F)c(N4CCSCC4)cc3OC[C@@H]12	0.03 (≈ 0.0755 µM)		> 100	remaining at 0.5 h, 1 µM [4]: 3.59%; Stabilty [5]: Stable
CC(=O)NC[C@@H]1OC(=O)N2c3cc(F)c(N4CCSCC4)cc3OC[C@@H]12 (racemic)				MIC [1]: 0.16 µg/mL (≈ 0.419 µM)
